From ChEMBL document CHEMBL1153411, “Comparing anti-HIV, antibacterial, antifungal, micellar, and cytotoxic properties of tricarboxylato dendritic amphiphiles” (Bioorg Med Chem, 2009)
In brackets after ≈: the same amount, converted by molar mass.

system: Candida albicans; assay: Antifungal activity against Candida albicans; type: functional; details: not given
Summary of the method: (§1)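 Whole-cell growth-inhibition assays against L. plantarum or C. albicans, compounds added from aqueous triethanolamine stocks. Activity expressed as MIC99, the concentration giving complete inhibition of growth. Error ±1 twofold dilution.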

SMILES	MIC99
CCCCCCCCCCCCCCCCCCCCCCNC(=O)NC(CCC(=O)O)(CCC(=O)O)CCC(=O)O	2700 µM (≈ 1620 µg/mL)
CCCCCCCCCCCCCCCCNC(=O)NC(CCC(=O)O)(CCC(=O)O)CCC(=O)O	47 µM (≈ 24.2 µg/mL)
CCCCCCCCCCCCCCCCCCNC(=O)NC(CCC(=O)O)(CCC(=O)O)CCC(=O)O	1400 µM (≈ 760 µg/mL)
CCCCCCCCCCCCCCOC(=O)NC(CCC(=O)O)(CCC(=O)O)CCC(=O)O	1600 µM (≈ 780 µg/mL)
CCCCCCCCCCCCCCCCCCCCNC(=O)NC(CCC(=O)O)(CCC(=O)O)CCC(=O)O	2800 µM (≈ 1600 µg/mL)
CCCCCCCCCCCCCCCCCCCCCC(=O)NC(CCC(=O)O)(CCC(=O)O)CCC(=O)O	7.7 µM (≈ 4.39 µg/mL)
CCCCCCCCCCCCCCNC(=O)NC(CCC(=O)O)(CCC(=O)O)CCC(=O)O	1600 µM (≈ 779 µg/mL)

system: not listed separately; assay: Cytotoxicity against human epithelial cells by MTT assay; type: cell-based; details: Epithelial cell
Summary of the method: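 Same HeLa cells and same conditions as the infection assay, on a separate plate without virus. Viability measured by MTT reduction. EC50 by linear regression; SD ±10%.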

SMILES	EC50
CCCCCCCCCCCCCCCCCCCCCCNC(=O)NC(CCC(=O)O)(CCC(=O)O)CCC(=O)O	260 µM
CCCCCCCCCCCCCCCCNC(=O)NC(CCC(=O)O)(CCC(=O)O)CCC(=O)O	350 µM
CCCCCCCCCCCCCCCCCCNC(=O)NC(CCC(=O)O)(CCC(=O)O)CCC(=O)O	280 µM
CCCCCCCCCCCCCCOC(=O)NC(CCC(=O)O)(CCC(=O)O)CCC(=O)O	620 µM
CCCCCCCCCCCCCCCCCCCCNC(=O)NC(CCC(=O)O)(CCC(=O)O)CCC(=O)O	210 µM
CCCCCCCCCCCCCCCCCCCCCC(=O)NC(CCC(=O)O)(CCC(=O)O)CCC(=O)O	250 µM

system: not listed separately; assay: Slope of log critical micelle concentration versus chain length n in aqueous potassium hydroxide by conductivity measurement; details: buffer

SMILES	slope of logCMC vs n
CCCCCCCCCCCCCCCCCCCCCCNC(=O)NC(CCC(=O)O)(CCC(=O)O)CCC(=O)O	-0.3
CCCCCCCCCCCCCCCCNC(=O)NC(CCC(=O)O)(CCC(=O)O)CCC(=O)O	-0.3
CCCCCCCCCCCCCCCCCCNC(=O)NC(CCC(=O)O)(CCC(=O)O)CCC(=O)O	-0.3
CCCCCCCCCCCCCCCCCCCCNC(=O)NC(CCC(=O)O)(CCC(=O)O)CCC(=O)O	-0.3
CCCCCCCCCCCCCCCCCCCCCC(=O)NC(CCC(=O)O)(CCC(=O)O)CCC(=O)O	-0.175
CCCCCCCCCCCCCCNC(=O)NC(CCC(=O)O)(CCC(=O)O)CCC(=O)O	-0.3

system: Neisseria gonorrhoeae; assay: Antibacterial activity against Neisseria gonorrhoeae ATCC 31426 after 4 days by broth microdilution method; type: functional; details: ATCC 31426, 96 h
Summary of the method: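 Strain ATCC 31426 from chocolate agar (1% hemoglobin) colonies, grown 4 d in GC broth at 37 °C in an anaerobic jar with CO2 generator. Cells taken up in buffered saline gelatin and allowed to settle 4 h. Broth microdilution over 6.25 mg/mL down to 0.55 µg/mL. Plates incubated 4 d at 37 °C, in triplicate. MIC is the lowest concentration giving prominent visible decrease in turbidity; ±1 twofold dilution.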

SMILES	MIC99
CCCCCCCCCCCCCCCCCCCCCCNC(=O)NC(CCC(=O)O)(CCC(=O)O)CCC(=O)O	120 µM (≈ 71.9 µg/mL)
CCCCCCCCCCCCCCCCNC(=O)NC(CCC(=O)O)(CCC(=O)O)CCC(=O)O	2800 µM (≈ 1440 µg/mL)
CCCCCCCCCCCCCCCCCCNC(=O)NC(CCC(=O)O)(CCC(=O)O)CCC(=O)O	130 µM (≈ 70.6 µg/mL)
CCCCCCCCCCCCCCOC(=O)NC(CCC(=O)O)(CCC(=O)O)CCC(=O)O	580 µM (≈ 283 µg/mL)
CCCCCCCCCCCCCCCCCCCCNC(=O)NC(CCC(=O)O)(CCC(=O)O)CCC(=O)O	120 µM (≈ 68.5 µg/mL)
CCCCCCCCCCCCCCCCCCCCCC(=O)NC(CCC(=O)O)(CCC(=O)O)CCC(=O)O	120 µM (≈ 68.4 µg/mL)
CCCCCCCCCCCCCCNC(=O)NC(CCC(=O)O)(CCC(=O)O)CCC(=O)O	12000 µM (≈ 5840 µg/mL)

system: Human immunodeficiency virus 1; assay: Antiviral activity against HIV1 3B with X4 trophism infected in human HeLa cells after 2 hrs by beta-galactosidase reporter gene assay; type: functional, organism-based; details: Human immunodeficiency virus 1, 3B
Summary of the method: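 CD4+, LTR-driven β-galactosidase HeLa cells exposed 2 h to HIV-1 IIIB plus serial compound dilutions. Virus and compound then washed out and cells cultured 48 h in RPMI 1640/10% FBS at 37 °C, 5% CO2. Lysate β-galactosidase measured by chemiluminescence, with virus-only wells as 100% infection. EC50 by linear regression; SD ±10%.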

SMILES	EC50
CCCCCCCCCCCCCCCCCCCCCCNC(=O)NC(CCC(=O)O)(CCC(=O)O)CCC(=O)O	120 µM
CCCCCCCCCCCCCCCCNC(=O)NC(CCC(=O)O)(CCC(=O)O)CCC(=O)O	180 µM
CCCCCCCCCCCCCCCCCCNC(=O)NC(CCC(=O)O)(CCC(=O)O)CCC(=O)O	240 µM
CCCCCCCCCCCCCCOC(=O)NC(CCC(=O)O)(CCC(=O)O)CCC(=O)O	370 µM
CCCCCCCCCCCCCCCCCCCCNC(=O)NC(CCC(=O)O)(CCC(=O)O)CCC(=O)O	130 µM
CCCCCCCCCCCCCCCCCCCCCC(=O)NC(CCC(=O)O)(CCC(=O)O)CCC(=O)O	130 µM
CCCCCCCCCCCCCCNC(=O)NC(CCC(=O)O)(CCC(=O)O)CCC(=O)O	270 µM

system: not listed separately; assay: Solubility of compound in triethanolamine solution; type: physicochemical; details: not given

SMILES	solubility
CCCCCCCCCCCCCCCCCCCCCC(=O)NC(CCC(=O)O)(CCC(=O)O)CCC(=O)O	> 22000 µM

system: not listed separately; assay: Critical micelle concentration in aqueous triethanalamine at pH 8.0 to 9.5 by fluorescence spectra measurement; details: buffer

SMILES	CMC
CCCCCCCCCCCCCCCCCCCCCCNC(=O)NC(CCC(=O)O)(CCC(=O)O)CCC(=O)O	400 µM
CCCCCCCCCCCCCCCCNC(=O)NC(CCC(=O)O)(CCC(=O)O)CCC(=O)O	7100 µM
CCCCCCCCCCCCCCCCCCNC(=O)NC(CCC(=O)O)(CCC(=O)O)CCC(=O)O	2300 µM
CCCCCCCCCCCCCCCCCCCCNC(=O)NC(CCC(=O)O)(CCC(=O)O)CCC(=O)O	1300 µM
CCCCCCCCCCCCCCCCCCCCCC(=O)NC(CCC(=O)O)(CCC(=O)O)CCC(=O)O	1500 µM

system: not listed separately; assay: Safety index, ratio of EC50 for human epithelial cells to MIC99 for Candida albicans; type: toxicity, cell-based, Epithelial cell; details: not given

SMILES	selectivity ratio
CCCCCCCCCCCCCCCCNC(=O)NC(CCC(=O)O)(CCC(=O)O)CCC(=O)O	7
CCCCCCCCCCCCCCCCCCCCCC(=O)NC(CCC(=O)O)(CCC(=O)O)CCC(=O)O	32

system: not listed separately; assay: Safety ratio of critical micelle concentration in aqueous potassium hydroxide to MIC99 for Candida albicans; type: toxicity; details: buffer

SMILES	Ratio
CCCCCCCCCCCCCCCCNC(=O)NC(CCC(=O)O)(CCC(=O)O)CCC(=O)O	49
CCCCCCCCCCCCCCCCCCCCCC(=O)NC(CCC(=O)O)(CCC(=O)O)CCC(=O)O	1.7

system: not listed separately; assay: Critical micelle concentration in aqueous triethanalamine at pH 6.4 by fluorescence spectra measurement; type: physicochemical; details: not given
Summary of the method: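 Measured in triethanolamine/water 0.9% (wt/vol) with pH adjusted to 7.4 or 6.4, using pyrene as micelle probe. Mixtures shaken at least 24 h. Excitation 334 nm, bandpasses 5/2.5 nm. CMC from emission intensities of the I1 (373 nm) and I3 (384 nm) peaks.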

SMILES	CMC
CCCCCCCCCCCCCCCCNC(=O)NC(CCC(=O)O)(CCC(=O)O)CCC(=O)O	480 µM
CCCCCCCCCCCCCCCCCCCCCC(=O)NC(CCC(=O)O)(CCC(=O)O)CCC(=O)O	150 µM

system: not listed separately; assay: Safety ratio of critical micelle concentration in aqueous triethanalamine at pH 7.4 to MIC99 for Candida albicans; type: toxicity; details: aqueous triethanolamine

SMILES	selectivity ratio
CCCCCCCCCCCCCCCCNC(=O)NC(CCC(=O)O)(CCC(=O)O)CCC(=O)O	83
CCCCCCCCCCCCCCCCCCCCCC(=O)NC(CCC(=O)O)(CCC(=O)O)CCC(=O)O	52

system: not listed separately; assay: Critical micelle concentration in aqueous potassium hydroxide by conductivity measurement; type: physicochemical; details: buffer
Summary of the method: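 Measured in potassium hydroxide solutions at high pH so that only the trianion is present. Solutions stirred during conductivity measurement. CMC taken by least-squares fits of the linear portions of conductivity-versus-concentration plots on either side of the break.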

SMILES	CMC
CCCCCCCCCCCCCCCCCCCCCCNC(=O)NC(CCC(=O)O)(CCC(=O)O)CCC(=O)O	40 µM
CCCCCCCCCCCCCCCCNC(=O)NC(CCC(=O)O)(CCC(=O)O)CCC(=O)O	2300 µM
CCCCCCCCCCCCCCCCCCNC(=O)NC(CCC(=O)O)(CCC(=O)O)CCC(=O)O	330 µM
CCCCCCCCCCCCCCCCCCCCNC(=O)NC(CCC(=O)O)(CCC(=O)O)CCC(=O)O	120 µM
CCCCCCCCCCCCCCCCCCCCCC(=O)NC(CCC(=O)O)(CCC(=O)O)CCC(=O)O	13 µM
CCCCCCCCCCCCCCNC(=O)NC(CCC(=O)O)(CCC(=O)O)CCC(=O)O	8400 µM

system: not listed separately; assay: Critical micelle concentration in aqueous triethanalamine using drop shape analysis by surface tension measurement; type: physicochemical; details: buffer
Summary of the method: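 Surface tension from pendent drops on an 18-gauge needle in triethanolamine/water 0.9% (wt/vol), with solution pH 8.0–9.5. Drop kept in a cuvette holding aqueous triethanolamine to maintain humidity, and camera magnification calibrated from needle tip width. CMC from the break in surface tension versus log concentration.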

SMILES	CMC
CCCCCCCCCCCCCCCCCCCCCCNC(=O)NC(CCC(=O)O)(CCC(=O)O)CCC(=O)O	340 µM
CCCCCCCCCCCCCCCCNC(=O)NC(CCC(=O)O)(CCC(=O)O)CCC(=O)O	4900 µM
CCCCCCCCCCCCCCCCCCNC(=O)NC(CCC(=O)O)(CCC(=O)O)CCC(=O)O	2200 µM
CCCCCCCCCCCCCCCCCCCCNC(=O)NC(CCC(=O)O)(CCC(=O)O)CCC(=O)O	1400 µM
CCCCCCCCCCCCCCCCCCCCCC(=O)NC(CCC(=O)O)(CCC(=O)O)CCC(=O)O	2000 µM

system: not listed separately; assay: Ratio of EC50 for human HeLa cells to EC50 for HIV1 3B infected in human HeLa cells; details: not given

SMILES	Ratio EC50
CCCCCCCCCCCCCCCCCCCCCCNC(=O)NC(CCC(=O)O)(CCC(=O)O)CCC(=O)O	2.2
CCCCCCCCCCCCCCCCNC(=O)NC(CCC(=O)O)(CCC(=O)O)CCC(=O)O	1.9
CCCCCCCCCCCCCCCCCCNC(=O)NC(CCC(=O)O)(CCC(=O)O)CCC(=O)O	1.2
CCCCCCCCCCCCCCOC(=O)NC(CCC(=O)O)(CCC(=O)O)CCC(=O)O	1.7
CCCCCCCCCCCCCCCCCCCCNC(=O)NC(CCC(=O)O)(CCC(=O)O)CCC(=O)O	1.6
CCCCCCCCCCCCCCNC(=O)NC(CCC(=O)O)(CCC(=O)O)CCC(=O)O	1.1

system: not listed separately; assay: Solubility of compound in phosphate buffer at pH 7.2; type: physicochemical; details: not given

SMILES	solubility
CCCCCCCCCCCCCCCCCCCCCC(=O)NC(CCC(=O)O)(CCC(=O)O)CCC(=O)O	79 µM (≈ 45 µg/mL)

system: Lactiplantibacillus plantarum; assay: Antibacterial activity against Lactobacillus plantarum; type: functional; details: not given; summary of the method: as §1

SMILES	MIC99
CCCCCCCCCCCCCCCCCCCCCCNC(=O)NC(CCC(=O)O)(CCC(=O)O)CCC(=O)O	940 µM (≈ 563 µg/mL)
CCCCCCCCCCCCCCCCNC(=O)NC(CCC(=O)O)(CCC(=O)O)CCC(=O)O	6000 µM (≈ 3090 µg/mL)
CCCCCCCCCCCCCCCCCCNC(=O)NC(CCC(=O)O)(CCC(=O)O)CCC(=O)O	1400 µM (≈ 760 µg/mL)
CCCCCCCCCCCCCCOC(=O)NC(CCC(=O)O)(CCC(=O)O)CCC(=O)O	6400 µM (≈ 3120 µg/mL)
CCCCCCCCCCCCCCCCCCCCNC(=O)NC(CCC(=O)O)(CCC(=O)O)CCC(=O)O	1400 µM (≈ 799 µg/mL)
CCCCCCCCCCCCCCCCCCCCCC(=O)NC(CCC(=O)O)(CCC(=O)O)CCC(=O)O	490 µM (≈ 279 µg/mL)
CCCCCCCCCCCCCCNC(=O)NC(CCC(=O)O)(CCC(=O)O)CCC(=O)O	6400 µM (≈ 3110 µg/mL)
